We go through 1 compound from ChEMBL document CHEMBL4387720, “Lead generation of 1,2-dithiolanes as exon 19 and exon 21 mutant EGFR tyrosine kinase inhibitors” (Bioorg Med Chem Lett, 2019).

The target in test [1] is Epidermal growth factor receptor (Homo sapiens, UniProt P00533). The test can be described thus: Binding affinity to human partial length wild type EGFR (R669 to V1011 residues) expressed in bacterial expression system by kinomescan assay. The gist of the method:
(§1)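 Competition binding against an immobilized active-site-directed ligand. Bound kinase is quantified by qPCR of its DNA tag. Kd values come from duplicate 11-point dose-response curves.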

The target of test [2] is Epidermal growth factor receptor (Homo sapiens, UniProt P00533, S752-I759DEL). The test is described as follows: Binding affinity to human partial length EGFR S752-I759 deletion mutant expressed in bacterial expression system by KinomeScan assay. The gist of the method: as §1
For another test, the species on record is Homo sapiens. The test is described as follows: Selectivity ratio, ratio of IC50 for probe binding to HER2 (unknown origin) to IC50 for probe binding to EGFR L858R mutant (unknown origin). The gist of the method: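 Ratio of two IC50 values measured in the rabbit reticulocyte lysate competition binding assay: HER2 and EGFR L858R. Each IC50 comes from displacement of an active-site-dependent probe, read by luminescence, with a ten-point dose-response. Each IC50 is the average of triplicate experiments.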

For test [3], the target named is Epidermal growth factor receptor (Homo sapiens, UniProt P00533, L861Q). The test is described as follows: Binding affinity to human partial length EGFR L861Q mutant (R669 to V1011 residues) expressed in bacterial expression system by KinomeScan assay. The gist of the method:
as §1

The test system of another test is NCI-H322M. The test can be described thus: Therapeutic index, ratio of LC50 for human NCI-H322M cells to GI50 for human NCI-H322M cells. Type of test: functional. The gist of the method:
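NCI-60 panel screen using five-dose response curves, each value an average of 2 experiments. […] The therapeutic index is calculated as LC50/GI50 for the same cell line.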

The test system of a further test is A549. The test can be described thus: cells. Type of test: functional. The conditions noted are these: Homo sapiens, A549, 48 h.
For another test, the target named is Cytochrome P450 1A2 (Homo sapiens, UniProt P05177). The test can be described thus: Inhibition of CYP1A2 (unknown origin). Type of test: ADME.
In the next test the test system is NCI-H460. The test is described as follows: Therapeutic index, ratio of LC50 for human NCI-H460 cells to GI50 for human NCI-H460 cells. Type of test: functional. The gist of the method: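 NCI-60 panel cell growth assay. Five-point dose-response curves; each value is the average of 2 experiments. […] Therapeutic index is calculated as LC50/GI50.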
In test [4] the target is Epidermal growth factor receptor (Homo sapiens, UniProt P00533, G719S). The test is described as follows: Binding affinity to human partial length EGFR G719S mutant (R669 to V1011 residues) expressed in bacterial expression system by KinomeScan assay. The gist of the method:
as §1

For test [5], the system named is CCRF-CEM. The test is described as follows: cells. Type of test: functional. The settings on record: Homo sapiens, 48 h.
The target of test [6] is Epidermal growth factor receptor (Homo sapiens, UniProt P00533, G719C). The test can be described thus: Binding affinity to human partial length EGFR G719C mutant (R669 to V1011 residues) expressed in bacterial expression system by KinomeScan assay. The gist of the method: as §1
Test [7] has as its target Tyrosine-protein kinase BTK (Homo sapiens) (UniProt Q06187). The test is described as follows: Inhibition of probe binding to BTK (unknown origin) using rabbit reticulate lysate system at 250 nM after 1 hr by luminescence assay relative to control.
The subject of test [8] is CCRF-CEM. The test can be described thus: Cytotoxicity against human CCRF-CEM cells assessed as reduction in measured protein incubated for 48 hrs by SRB assay. Type of test: functional. The settings on record: read-out: LC50 (the source's name). The gist of the method:
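Tested in the NCI-60 panel with a five-dose response curve, each value the mean of 2 experiments.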
In general terms: In SRB staining, fixed cells bind dye roughly in proportion to their protein.

A word on the Kd: it is the free concentration of one partner at which half of the binding sites on the other are occupied at equilibrium, for simple one-to-one binding. For orientation: GI50 means the concentration giving 50% growth inhibition. Read a low GI50 as greater sensitivity of the cells. What is called IC50 is the point on the concentration scale where inhibition reaches its midpoint. Read a low IC50 as inhibition by little substance. Usually inhibition stands for the percentage by which the read-out fell short of the control.

Sequence of Epidermal growth factor receptor (Homo sapiens, UniProt P00533, G719C) (P00533 25-1210 G719C limits assumed): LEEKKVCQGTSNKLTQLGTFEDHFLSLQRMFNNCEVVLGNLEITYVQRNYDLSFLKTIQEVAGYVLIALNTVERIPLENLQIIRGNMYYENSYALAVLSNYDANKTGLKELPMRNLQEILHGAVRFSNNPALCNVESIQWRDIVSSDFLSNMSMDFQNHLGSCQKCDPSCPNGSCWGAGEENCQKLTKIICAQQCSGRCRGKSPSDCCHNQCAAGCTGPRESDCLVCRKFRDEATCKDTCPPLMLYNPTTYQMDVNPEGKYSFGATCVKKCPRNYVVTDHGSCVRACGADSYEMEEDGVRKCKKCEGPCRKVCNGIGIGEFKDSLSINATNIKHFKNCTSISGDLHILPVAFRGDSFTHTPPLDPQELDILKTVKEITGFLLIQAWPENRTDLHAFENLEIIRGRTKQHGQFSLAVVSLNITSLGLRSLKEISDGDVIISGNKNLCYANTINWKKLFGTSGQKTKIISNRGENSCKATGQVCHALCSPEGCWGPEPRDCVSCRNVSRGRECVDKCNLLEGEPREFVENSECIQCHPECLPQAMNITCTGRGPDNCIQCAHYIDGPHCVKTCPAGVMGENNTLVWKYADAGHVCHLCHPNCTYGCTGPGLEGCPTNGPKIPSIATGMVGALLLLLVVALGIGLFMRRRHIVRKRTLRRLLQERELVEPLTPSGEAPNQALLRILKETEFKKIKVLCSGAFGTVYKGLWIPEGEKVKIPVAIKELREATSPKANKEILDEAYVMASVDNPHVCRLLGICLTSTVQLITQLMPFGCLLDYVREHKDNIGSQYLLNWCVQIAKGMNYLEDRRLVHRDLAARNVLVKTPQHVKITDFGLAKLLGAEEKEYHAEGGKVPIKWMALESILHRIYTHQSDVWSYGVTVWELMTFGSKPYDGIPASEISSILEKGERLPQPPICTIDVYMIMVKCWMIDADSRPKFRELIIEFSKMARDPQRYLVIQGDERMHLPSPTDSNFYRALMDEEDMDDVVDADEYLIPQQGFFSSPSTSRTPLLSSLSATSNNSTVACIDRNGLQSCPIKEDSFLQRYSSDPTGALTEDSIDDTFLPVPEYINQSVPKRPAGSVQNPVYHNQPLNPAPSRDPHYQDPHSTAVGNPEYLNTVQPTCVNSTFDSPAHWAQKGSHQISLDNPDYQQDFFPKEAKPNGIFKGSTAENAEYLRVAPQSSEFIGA
Sequence of Tyrosine-protein kinase BTK (Homo sapiens) (Q06187 whole entry): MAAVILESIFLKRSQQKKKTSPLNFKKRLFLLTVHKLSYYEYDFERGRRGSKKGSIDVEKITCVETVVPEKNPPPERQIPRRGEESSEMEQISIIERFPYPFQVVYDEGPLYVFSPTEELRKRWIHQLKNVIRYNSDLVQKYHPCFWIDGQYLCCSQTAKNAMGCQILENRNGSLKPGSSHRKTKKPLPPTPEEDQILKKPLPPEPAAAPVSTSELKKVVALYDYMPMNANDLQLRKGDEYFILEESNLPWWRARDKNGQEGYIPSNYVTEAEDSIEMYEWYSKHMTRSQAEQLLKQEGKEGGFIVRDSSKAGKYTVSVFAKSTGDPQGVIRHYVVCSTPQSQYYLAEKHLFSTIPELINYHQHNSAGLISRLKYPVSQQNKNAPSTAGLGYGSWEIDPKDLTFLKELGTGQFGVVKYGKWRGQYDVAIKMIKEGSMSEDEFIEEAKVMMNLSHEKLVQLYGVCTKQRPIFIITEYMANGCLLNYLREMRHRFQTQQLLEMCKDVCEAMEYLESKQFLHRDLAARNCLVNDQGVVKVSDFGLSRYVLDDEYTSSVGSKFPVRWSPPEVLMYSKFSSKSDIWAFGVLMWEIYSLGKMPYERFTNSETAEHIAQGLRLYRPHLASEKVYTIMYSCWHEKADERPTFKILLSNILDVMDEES
Sequence of Epidermal growth factor receptor (Homo sapiens, UniProt P00533, G719S) (P00533 25-1210 G719S limits assumed): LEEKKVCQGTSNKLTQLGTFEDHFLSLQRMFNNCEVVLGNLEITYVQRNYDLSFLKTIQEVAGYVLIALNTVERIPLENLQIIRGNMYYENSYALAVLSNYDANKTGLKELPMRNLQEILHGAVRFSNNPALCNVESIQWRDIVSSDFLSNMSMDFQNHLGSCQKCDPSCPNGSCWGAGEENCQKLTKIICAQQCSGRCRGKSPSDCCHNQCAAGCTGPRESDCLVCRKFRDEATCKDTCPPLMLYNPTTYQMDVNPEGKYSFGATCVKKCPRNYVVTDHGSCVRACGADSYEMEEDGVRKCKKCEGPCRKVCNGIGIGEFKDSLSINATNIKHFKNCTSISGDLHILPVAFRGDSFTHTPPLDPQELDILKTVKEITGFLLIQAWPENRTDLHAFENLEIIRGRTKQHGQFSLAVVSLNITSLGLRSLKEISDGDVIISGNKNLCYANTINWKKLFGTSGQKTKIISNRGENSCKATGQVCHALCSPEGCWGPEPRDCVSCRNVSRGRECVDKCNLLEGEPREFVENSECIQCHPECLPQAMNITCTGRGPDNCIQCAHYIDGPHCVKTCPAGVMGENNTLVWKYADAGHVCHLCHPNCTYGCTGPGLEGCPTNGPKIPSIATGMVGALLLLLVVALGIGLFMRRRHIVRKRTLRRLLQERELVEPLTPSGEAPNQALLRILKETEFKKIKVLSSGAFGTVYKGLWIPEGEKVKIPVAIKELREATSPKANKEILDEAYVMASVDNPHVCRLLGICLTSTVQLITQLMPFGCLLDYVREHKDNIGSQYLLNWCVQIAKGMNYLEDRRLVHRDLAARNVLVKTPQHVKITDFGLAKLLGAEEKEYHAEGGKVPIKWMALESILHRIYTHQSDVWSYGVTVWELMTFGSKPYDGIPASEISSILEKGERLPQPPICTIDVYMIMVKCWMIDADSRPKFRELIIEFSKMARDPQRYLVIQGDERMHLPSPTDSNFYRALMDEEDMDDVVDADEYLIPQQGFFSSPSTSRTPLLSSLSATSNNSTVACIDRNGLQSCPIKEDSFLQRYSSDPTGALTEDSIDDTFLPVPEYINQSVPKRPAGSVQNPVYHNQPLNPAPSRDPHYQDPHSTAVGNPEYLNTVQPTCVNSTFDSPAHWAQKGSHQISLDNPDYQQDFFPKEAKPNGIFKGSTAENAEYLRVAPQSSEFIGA
Sequence of Cytochrome P450 1A2 (P05177 whole entry): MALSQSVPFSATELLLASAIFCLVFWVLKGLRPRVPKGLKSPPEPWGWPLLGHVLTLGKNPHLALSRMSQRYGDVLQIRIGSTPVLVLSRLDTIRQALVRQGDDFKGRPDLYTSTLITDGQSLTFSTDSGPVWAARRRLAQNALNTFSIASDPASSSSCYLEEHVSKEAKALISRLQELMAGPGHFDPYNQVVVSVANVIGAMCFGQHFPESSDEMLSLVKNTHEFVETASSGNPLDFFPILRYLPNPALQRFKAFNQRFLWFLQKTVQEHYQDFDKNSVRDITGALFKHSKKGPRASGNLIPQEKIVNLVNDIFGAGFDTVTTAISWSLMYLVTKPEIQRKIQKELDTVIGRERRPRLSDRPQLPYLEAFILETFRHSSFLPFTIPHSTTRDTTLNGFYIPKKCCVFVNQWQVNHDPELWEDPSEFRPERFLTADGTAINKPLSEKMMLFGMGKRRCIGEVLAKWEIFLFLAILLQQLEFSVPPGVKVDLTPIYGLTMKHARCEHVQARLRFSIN
Sequence of Epidermal growth factor receptor (Homo sapiens, UniProt P00533, S752-I759DEL) (P00533 whole entry S752-I759del, looked up): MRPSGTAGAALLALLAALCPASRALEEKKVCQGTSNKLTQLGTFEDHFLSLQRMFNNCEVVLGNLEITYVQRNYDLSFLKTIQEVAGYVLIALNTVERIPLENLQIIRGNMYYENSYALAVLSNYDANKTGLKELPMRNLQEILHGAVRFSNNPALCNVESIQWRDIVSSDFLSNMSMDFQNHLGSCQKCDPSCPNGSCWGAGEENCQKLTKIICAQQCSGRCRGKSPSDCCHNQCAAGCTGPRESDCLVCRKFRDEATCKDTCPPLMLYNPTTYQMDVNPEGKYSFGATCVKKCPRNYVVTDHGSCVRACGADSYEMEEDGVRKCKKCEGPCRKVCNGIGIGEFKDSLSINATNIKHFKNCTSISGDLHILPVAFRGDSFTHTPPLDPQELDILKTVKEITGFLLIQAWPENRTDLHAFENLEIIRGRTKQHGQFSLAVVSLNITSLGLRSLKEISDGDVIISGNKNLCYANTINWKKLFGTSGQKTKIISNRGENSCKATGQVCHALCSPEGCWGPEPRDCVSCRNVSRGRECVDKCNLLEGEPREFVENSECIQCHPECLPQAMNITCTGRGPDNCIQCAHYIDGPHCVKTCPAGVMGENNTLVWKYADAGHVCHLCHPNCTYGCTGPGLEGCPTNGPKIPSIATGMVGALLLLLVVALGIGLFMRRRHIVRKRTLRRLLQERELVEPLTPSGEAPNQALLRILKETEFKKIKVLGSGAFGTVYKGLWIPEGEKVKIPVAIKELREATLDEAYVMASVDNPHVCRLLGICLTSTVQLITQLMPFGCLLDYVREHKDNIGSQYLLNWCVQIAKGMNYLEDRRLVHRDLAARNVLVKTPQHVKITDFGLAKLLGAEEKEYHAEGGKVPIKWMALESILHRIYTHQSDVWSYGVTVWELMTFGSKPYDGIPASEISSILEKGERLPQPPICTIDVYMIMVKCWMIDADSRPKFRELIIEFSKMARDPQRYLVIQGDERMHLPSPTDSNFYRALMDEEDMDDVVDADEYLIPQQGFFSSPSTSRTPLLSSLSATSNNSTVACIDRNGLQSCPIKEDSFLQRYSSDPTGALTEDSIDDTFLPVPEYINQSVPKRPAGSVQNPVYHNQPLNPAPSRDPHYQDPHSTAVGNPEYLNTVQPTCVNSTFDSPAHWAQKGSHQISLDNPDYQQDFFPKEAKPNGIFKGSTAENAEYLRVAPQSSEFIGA

Turning to `CCOc1cc2ncc(C#N)c(Nc3ccc(OCc4cccc(F)c4)c(Cl)c3)c2cc1NC(=O)CC1CCSS1` (stereo not drawn), the Kd worked out at 120 nM in test [1]; 10 nM in test [2]; 4.8 nM in [3]; 14 nM in [4]; 5.7 nM in test [6]. Also, in the test listed under Homo sapiens, the Ratio IC50 turned out to be 14.7. In addition, the TI in the test on NCI-H322M was above 41.5; with NCI-H460 it was 4.1. For the same compound, the figures for the GI50 in the test with A549 and in the test with CCRF-CEM [5] were 540 nM and 150 nM, respectively. This compound returned an IC50 on Cytochrome P450 1A2 above 50000 nM. Also, the inhibition in [7] worked out at 0%. In addition, in the test with CCRF-CEM [8], the CC50 is above 25000 nM.
